# Test results taken from ChEMBL document CHEMBL5303300, “EUbOPEN Chemogenomics Library - Multiplex” (2023).
# Several values for one entry are separate records, joined by “and”; a condition that tells them apart may be missing. Equal entries are not always repeated.
# Key:
# Format in all cases: toxicity, cell-based
# U2OS = assay: Multiplex assay against U2OS; settings: human, number of replicates 2
# Procedure, shortened: (§1)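 Cells stained live at seeding with Hoechst33342, BioTracker Green Microtubule Cytoskeleton Dye, MitoTracker Red and Annexin V Alexa Fluor 680 were imaged on a CQ1 microscope at 37°C and 5% CO2 after compound addition. Their classification by CellPathfinder machine-learning gating ran from Hoechst high-intensity objects versus normal cells, to healthy, pyknosed or fragmented nuclei among normal cells, to mitotic or apoptotic among pyknosed cells. Tubulin, mitochondrial-mass and membrane-permeability phenotypes are per cents of healthy-nucleus cells.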
# Fibroblast = assay: Multiplex assay against human fibroblast; settings: number of replicates 2; procedure, shortened: as §1
# HEK-293T = assay: Multiplex assay against HEK293T; settings: human, number of replicates 2; procedure, shortened: as §1
# [1] = 12 h, 1 µM, compound concentration 1 uM
# [2] = 12 h, 10 µM, compound concentration 10 uM
# [3] = 24 h, 1 µM, compound concentration 1 uM
# [4] = 24 h, 10 µM, compound concentration 10 uM
# [5] = 48 h, 1 µM, compound concentration 1 uM
# [6] = 48 h, 10 µM, compound concentration 10 uM
structure (smiles),measurement,setting,value
CN(C)C/C=C/C(=O)Nc1cc2c(Nc3ccc(F)c(Cl)c3)ncnc2cc1OC[C@@H]1CCCO1,Population Apoptotic (%),U2OS; [1],66% and 86%
same,Population Healthy Nuclei (%),U2OS; [1],40% and 79%
same,Population Hoechst High Intensity Objects (%),U2OS; [1],0%
same,Population Membrane Permeable-Phenotype (%),U2OS; [1],27% and 24%
same,Population Mitochondria Different-Phenotype (%),U2OS; [1],9% and 22%
same,Population Mitotic Cells (%),U2OS; [1],33% and 13%
same,Population Normal (%),U2OS; [1],100%
same,Population Pyknosed Nuclei (%),U2OS; [1],22% and 14%
same,Population Tubulin-Different-Phenotype (%),U2OS; [1],63% and 53%
same,Population Apoptotic (%),U2OS; [2],76% and 59%
same,Population Healthy Nuclei (%),U2OS; [2],23% and 66%
same,Population Hoechst High Intensity Objects (%),U2OS; [2],0%
same,Population Membrane Permeable-Phenotype (%),U2OS; [2],66% and 25%
same,Population Mitochondria Different-Phenotype (%),U2OS; [2],50% and 48%
same,Population Mitotic Cells (%),U2OS; [2],23% and 40%
same,Population Normal (%),U2OS; [2],100% and 99%
same,Population Pyknosed Nuclei (%),U2OS; [2],50% and 25%
same,Population Tubulin-Different-Phenotype (%),U2OS; [2],83% and 97%
same,Population Apoptotic (%),U2OS; [3],71% and 77%
same,Population Healthy Nuclei (%),U2OS; [3],42% and 74%
same,Population Hoechst High Intensity Objects (%),U2OS; [3],0%
same,Population Membrane Permeable-Phenotype (%),U2OS; [3],14% and 18%
same,Population Mitochondria Different-Phenotype (%),U2OS; [3],21% and 36%
same,Population Mitotic Cells (%),U2OS; [3],28% and 22%
same,Population Normal (%),U2OS; [3],100% and 99%
same,Population Pyknosed Nuclei (%),U2OS; [3],21% and 20%
same,Population Tubulin-Different-Phenotype (%),U2OS; [3],35% and 48%
same,Population Apoptotic (%),U2OS; [4],85% and 65%
same,Population Hoechst High Intensity Objects (%),U2OS; [4],0% and 1%
same,Population Membrane Permeable-Phenotype (%),U2OS; [4],100% and 35%
same,Population Mitochondria Different-Phenotype (%),U2OS; [4],80% and 70%
same,Population Mitotic Cells (%),U2OS; [4],14% and 34%
same,Population Normal (%),U2OS; [4],100% and 98%
same,Population Pyknosed Nuclei (%),U2OS; [4],46% and 37%
same,Population Tubulin-Different-Phenotype (%),U2OS; [4],100% and 93%
same,Population Apoptotic (%),U2OS; [5],66% and 88%
same,Population Healthy Nuclei (%),U2OS; [5],39% and 76%
same,Population Hoechst High Intensity Objects (%),U2OS; [5],0%
same,Population Membrane Permeable-Phenotype (%),U2OS; [5],27% and 14%
same,Population Mitochondria Different-Phenotype (%),U2OS; [5],45% and 26%
same,Population Mitotic Cells (%),U2OS; [5],33% and 11%
same,Population Normal (%),U2OS; [5],100%
same,Population Pyknosed Nuclei (%),U2OS; [5],21% and 18%
same,Population Tubulin-Different-Phenotype (%),U2OS; [5],63% and 40%
same,Population Apoptotic (%),U2OS; [6],76% and 90%
same,Population Hoechst High Intensity Objects (%),U2OS; [6],0% and 2%
same,Population Membrane Permeable-Phenotype (%),U2OS; [6],100% and 50%
same,Population Mitochondria Different-Phenotype (%),U2OS; [6],100% and 79%
same,Population Mitotic Cells (%),U2OS; [6],23% and 10%
same,Population Normal (%),U2OS; [6],100% and 97%
same,Population Pyknosed Nuclei (%),U2OS; [6],43% and 56%
same,Population Tubulin-Different-Phenotype (%),U2OS; [6],100% and 89%
same,Population Apoptotic (%),Fibroblast; [1],31% and 30%
same,Population Fragmented Nuclei (%),Fibroblast; [1],16% and 20%
same,Population Healthy Nuclei (%),Fibroblast; [1],57% and 60%
same,Population Hoechst High Intensity Objects (%),Fibroblast; [1],0%
same,Population Membrane Permeable-Phenotype (%),Fibroblast; [1],14% and 13%
same,Population Mitochondria Different-Phenotype (%),Fibroblast; [1],0% and 1%
same,Population Mitotic Cells (%),Fibroblast; [1],68% and 69%
same,Population Normal (%),Fibroblast; [1],99% and 100%
same,Population Pyknosed Nuclei (%),Fibroblast; [1],26% and 18%
same,Population Tubulin-Different-Phenotype (%),Fibroblast; [1],67% and 54%
same,Total Cell Count,Fibroblast; [1],169 and 229
same,Population Apoptotic (%),Fibroblast; [2],40% and 32%
same,Population Fragmented Nuclei (%),Fibroblast; [2],12% and 15%
same,Population Healthy Nuclei (%),Fibroblast; [2],41% and 47%
same,Population Hoechst High Intensity Objects (%),Fibroblast; [2],1% and 3%
same,Population Membrane Permeable-Phenotype (%),Fibroblast; [2],46% and 40%
same,Population Mitochondria Different-Phenotype (%),Fibroblast; [2],9% and 11%
same,Population Mitotic Cells (%),Fibroblast; [2],59% and 67%
same,Population Normal (%),Fibroblast; [2],98% and 96%
same,Population Pyknosed Nuclei (%),Fibroblast; [2],46% and 36%
same,Population Tubulin-Different-Phenotype (%),Fibroblast; [2],78% and 88%
same,Total Cell Count,Fibroblast; [2],181 and 317
same,Population Apoptotic (%),Fibroblast; [3],50% and 67%
same,Population Fragmented Nuclei (%),Fibroblast; [3],14% and 20%
same,Population Healthy Nuclei (%),Fibroblast; [3],65% and 66%
same,Population Hoechst High Intensity Objects (%),Fibroblast; [3],0%
same,Population Membrane Permeable-Phenotype (%),Fibroblast; [3],6% and 8%
same,Population Mitochondria Different-Phenotype (%),Fibroblast; [3],2% and 5%
same,Population Mitotic Cells (%),Fibroblast; [3],50% and 32%
same,Population Normal (%),Fibroblast; [3],99% and 100%
same,Population Pyknosed Nuclei (%),Fibroblast; [3],19% and 13%
same,Population Tubulin-Different-Phenotype (%),Fibroblast; [3],69% and 51%
same,Total Cell Count,Fibroblast; [3],155 and 235
same,Population Apoptotic (%),Fibroblast; [4],68% and 65%
same,Population Fragmented Nuclei (%),Fibroblast; [4],17% and 13%
same,Population Healthy Nuclei (%),Fibroblast; [4],27% and 29%
same,Population Hoechst High Intensity Objects (%),Fibroblast; [4],2% and 6%
same,Population Membrane Permeable-Phenotype (%),Fibroblast; [4],27% and 28%
same,Population Mitochondria Different-Phenotype (%),Fibroblast; [4],45% and 47%
same,Population Mitotic Cells (%),Fibroblast; [4],31% and 34%
same,Population Normal (%),Fibroblast; [4],97% and 93%
same,Population Pyknosed Nuclei (%),Fibroblast; [4],54% and 56%
same,Population Tubulin-Different-Phenotype (%),Fibroblast; [4],80% and 77%
same,Total Cell Count,Fibroblast; [4],147 and 216
same,Population Apoptotic (%),Fibroblast; [5],72% and 80%
same,Population Fragmented Nuclei (%),Fibroblast; [5],15% and 23%
same,Population Healthy Nuclei (%),Fibroblast; [5],68% and 64%
same,Population Hoechst High Intensity Objects (%),Fibroblast; [5],0% and 1%
same,Population Membrane Permeable-Phenotype (%),Fibroblast; [5],5% and 3%
same,Population Mitochondria Different-Phenotype (%),Fibroblast; [5],11% and 5%
same,Population Mitotic Cells (%),Fibroblast; [5],28% and 20%
same,Population Normal (%),Fibroblast; [5],100% and 98%
same,Population Pyknosed Nuclei (%),Fibroblast; [5],15% and 11%
same,Population Tubulin-Different-Phenotype (%),Fibroblast; [5],55% and 42%
same,Total Cell Count,Fibroblast; [5],157 and 217
same,Population Apoptotic (%),Fibroblast; [6],89% and 84%
same,Population Fragmented Nuclei (%),Fibroblast; [6],27% and 18%
same,Population Healthy Nuclei (%),Fibroblast; [6],24% and 32%
same,Population Hoechst High Intensity Objects (%),Fibroblast; [6],5% and 14%
same,Population Membrane Permeable-Phenotype (%),Fibroblast; [6],36% and 40%
same,Population Mitochondria Different-Phenotype (%),Fibroblast; [6],50% and 42%
same,Population Mitotic Cells (%),Fibroblast; [6],10% and 15%
same,Population Normal (%),Fibroblast; [6],94% and 85%
same,Population Pyknosed Nuclei (%),Fibroblast; [6],47% and 48%
same,Population Tubulin-Different-Phenotype (%),Fibroblast; [6],76%
same,Total Cell Count,Fibroblast; [6],128 and 187
same,Population Apoptotic (%),HEK-293T; [1],39% and 48%
same,Population Fragmented Nuclei (%),HEK-293T; [1],3% and 2%
same,Population Healthy Nuclei (%),HEK-293T; [1],83% and 85%
same,Population Hoechst High Intensity Objects (%),HEK-293T; [1],7% and 8%
same,Population Membrane Permeable-Phenotype (%),HEK-293T; [1],4% and 5%
same,Population Mitochondria Different-Phenotype (%),HEK-293T; [1],32% and 29%
same,Population Mitotic Cells (%),HEK-293T; [1],60% and 51%
same,Population Normal (%),HEK-293T; [1],92% and 91%
same,Population Pyknosed Nuclei (%),HEK-293T; [1],13% and 12%
same,Population Tubulin-Different-Phenotype (%),HEK-293T; [1],94% and 91%
same,Total Cell Count,HEK-293T; [1],593 and 650
same,Population Apoptotic (%),HEK-293T; [2],72% and 76%
same,Population Fragmented Nuclei (%),HEK-293T; [2],2% and 4%
same,Population Healthy Nuclei (%),HEK-293T; [2],75% and 78%
same,Population Hoechst High Intensity Objects (%),HEK-293T; [2],20% and 28%
same,Population Membrane Permeable-Phenotype (%),HEK-293T; [2],2% and 4%
same,Population Mitochondria Different-Phenotype (%),HEK-293T; [2],73% and 75%
same,Population Mitotic Cells (%),HEK-293T; [2],27% and 23%
same,Population Normal (%),HEK-293T; [2],79% and 71%
same,Population Pyknosed Nuclei (%),HEK-293T; [2],21% and 17%
same,Population Tubulin-Different-Phenotype (%),HEK-293T; [2],60% and 66%
same,Total Cell Count,HEK-293T; [2],256 and 344
same,Population Apoptotic (%),HEK-293T; [3],57% and 51%
same,Population Fragmented Nuclei (%),HEK-293T; [3],6% and 5%
same,Population Healthy Nuclei (%),HEK-293T; [3],87% and 86%
same,Population Hoechst High Intensity Objects (%),HEK-293T; [3],8%
same,Population Membrane Permeable-Phenotype (%),HEK-293T; [3],4%
same,Population Mitochondria Different-Phenotype (%),HEK-293T; [3],21% and 18%
same,Population Mitotic Cells (%),HEK-293T; [3],42% and 48%
same,Population Normal (%),HEK-293T; [3],91%
same,Population Pyknosed Nuclei (%),HEK-293T; [3],6% and 8%
same,Population Tubulin-Different-Phenotype (%),HEK-293T; [3],81% and 83%
same,Total Cell Count,HEK-293T; [3],811 and 859
same,Population Apoptotic (%),HEK-293T; [4],89% and 76%
same,Population Fragmented Nuclei (%),HEK-293T; [4],3% and 1%
same,Population Healthy Nuclei (%),HEK-293T; [4],62% and 73%
same,Population Hoechst High Intensity Objects (%),HEK-293T; [4],25% and 29%
same,Population Membrane Permeable-Phenotype (%),HEK-293T; [4],7% and 0%
same,Population Mitochondria Different-Phenotype (%),HEK-293T; [4],74% and 79%
same,Population Mitotic Cells (%),HEK-293T; [4],10% and 23%
same,Population Normal (%),HEK-293T; [4],74% and 70%
same,Population Pyknosed Nuclei (%),HEK-293T; [4],33% and 24%
same,Population Tubulin-Different-Phenotype (%),HEK-293T; [4],60% and 57%
same,Total Cell Count,HEK-293T; [4],303 and 369
same,Population Apoptotic (%),HEK-293T; [5],32% and 29%
same,Population Fragmented Nuclei (%),HEK-293T; [5],11% and 10%
same,Population Healthy Nuclei (%),HEK-293T; [5],83% and 85%
same,Population Hoechst High Intensity Objects (%),HEK-293T; [5],9% and 10%
same,Population Membrane Permeable-Phenotype (%),HEK-293T; [5],7% and 5%
same,Population Mitochondria Different-Phenotype (%),HEK-293T; [5],5% and 4%
same,Population Mitotic Cells (%),HEK-293T; [5],67% and 70%
same,Population Normal (%),HEK-293T; [5],90% and 89%
same,Population Pyknosed Nuclei (%),HEK-293T; [5],4%
same,Population Tubulin-Different-Phenotype (%),HEK-293T; [5],60% and 62%
same,Total Cell Count,HEK-293T; [5],1468 and 1438
same,Population Apoptotic (%),HEK-293T; [6],87% and 89%
same,Population Fragmented Nuclei (%),HEK-293T; [6],9% and 8%
same,Population Healthy Nuclei (%),HEK-293T; [6],43% and 53%
same,Population Hoechst High Intensity Objects (%),HEK-293T; [6],31% and 32%
same,Population Membrane Permeable-Phenotype (%),HEK-293T; [6],4% and 1%
same,Population Mitochondria Different-Phenotype (%),HEK-293T; [6],81% and 83%
same,Population Mitotic Cells (%),HEK-293T; [6],12% and 10%
same,Population Normal (%),HEK-293T; [6],68% and 67%
same,Population Pyknosed Nuclei (%),HEK-293T; [6],47% and 38%
same,Population Tubulin-Different-Phenotype (%),HEK-293T; [6],52% and 58%
same,Total Cell Count,HEK-293T; [6],355 and 410
